Measured values gathered from unrelated publications.
Compare with care: the assays were run in different laboratories.
Observed: cell growth or viability

C=CCN1C(=O)C(=Nc2cccc(C)c2)c2ccccc21 — IC50 (B16; MTT; 48 h): 28.6 µM
FC(F)(F)c1cc(OCc2cc(-c3ccccc3)no2)c2ccccc2n1 — IC50 (Z-138; MTS; 72 h): 68.2 µM
O=C1C(=Nc2ccc(Cl)cc2Br)c2ccccc2N1Cc1ccc(Br)cc1 — IC50 (B16; MTT; 48 h): 1.65 µM
Cc1nc(Nc2ncc(C(=O)Nc3c(C)cccc3Cl)s2)cc(N2CC[C@H](O)C2)n1 — inhibition (Z-138; ATP luminescence; 10 µM; 72 h): 56%
COc1cc([C@@H]2c3cc4c(cc3[C@@H](O[C@@H]3O[C@@H]5CO[C@@H](C)O[C@H]5[C@H](O)[C@H]3O)[C@H]3COC(=O)[C@H]23)OCO4)cc(OC)c1O — IC50 (Z-138; MTS; 72 h): 0.08 µM
Cc1n[nH]c2ccc3nc(-c4ccc(C(=O)NCCN(C)C)cc4F)c4c(c3c12)CCCCC4 — GI50 (G-361; 72 h): > 10 µM
N#Cc1ccc(-c2cc(COc3cc(=O)oc4ccccc34)on2)cc1 — IC50 (Z-138; MTS; 72 h): > 100 µM
O=C1C(=Nc2ccccc2Br)c2ccccc2N1Cc1ccccc1 — IC50 (B16; MTT; 48 h): 0.5 µM
Cc1nc(NC(=O)N2CCC[C@H]2C(N)=O)sc1-c1ccnc(C(C)(C)C(F)(F)F)c1 — EC50 (BT-20; ATP luminescence; 5 days): 2.48 µM
CN(C)CCNC(=O)c1ccc(-c2nc3ccc4[nH]ncc4c3c3c2CCCCC3)cc1 — GI50 (G-361; 72 h): > 10 µM
O=C(CCc1ccc(Cl)cc1)N1C(=O)C(=Nc2ccc(Cl)cc2Br)c2ccccc21 — IC50 (B16; MTT; 48 h): 23.6 µM
CN(C)CCNC(=O)c1ccc(-c2nc3ccc4[nH]ncc4c3c3c2CCCC3)cc1 — GI50 (G-361; 72 h): 3.5 µM
Cc1ccc(CN2C(=O)C(=Nc3c(C(C)C)cccc3C(C)C)c3ccccc32)cc1 — IC50 (B16; MTT; 48 h): 57.2 µM
CCc1nc(C(N)=O)c(Nc2ccc(N3CCC(N4CCN(C)CC4)CC3)c(OC)c2)nc1NC1CCOCC1 — GI50 (G-361; 72 h): 1.17 µM
C[C@H](Nc1ccc2c(c1)OCCn1cc(N3C(=O)OC[C@H]3C(F)F)nc1-2)C(N)=O — EC50 (BT-20; ATP luminescence; 5 days): 0.449 µM
O=c1cc(OCc2cc(-c3ccccn3)no2)c2ccccc2o1 — IC50 (Z-138; MTS; 72 h): > 100 µM
CN(C)CCNC(=O)c1ccc(-c2nc3ccc4[nH]ncc4c3c3c2CCCCC3)c(F)c1 — GI50 (G-361; 72 h): 3.55 µM
